Results from ChEMBL document CHEMBL6092225, “Design, Synthesis, and Biological Evaluation of [1,2,5]Oxadiazolo[3,4-b]pyridin-7-ol as Mitochondrial Uncouplers for the Treatment of Obesity and Metabolic Dysfunction-Associated Steatohepatitis” (J Med Chem, 2024).
pEC50: −log10 of the molar value. Active and inactive are the calls of the source. The calls are words filed in the database; no cut-off is given here.

Legend:
[1] = Induction of oxygen consumption rate in rat L6 cells measured for 90 mins by Seahorse assay; type: functional, cell-based; conditions: for pEC50: read-out: EC50
L6 [2] = test: (§1) Induction of oxygen consumption rate in rat L6 cells upto 200 uM measured for 90 mins by Seahorse assay relative to BAM15; type: functional
[3] = as §1; type: functional; conditions: 1.5 h, up to 200 µM
Mus musculus [4] = test: Effect on liver mass in diet-induced Gubra-Amylin NASH C57BL/6 mouse model of MASH at 200 mg/kg, po for 4 weeks; type: functional, organism-based
Outline: (§2)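 Male C57BL/6 mice, GAN diet from 5/6 weeks old for 33 weeks, then single-housed and stratified by baseline body weight and body composition. Fed GAN diet alone or GAN diet admixed with compound at 200 mg/kg for 4 weeks, fresh compound daily. Body weight and food intake measured daily, body composition weekly by EchoMRI, organs weighed at end.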

Mus musculus [5] = test: Effect on calorie intake in diet-induced Gubra-Amylin NASH C57BL/6 mouse model of MASH at 200 mg/kg, po; type: functional, organism-based; outline: as §2
Mus musculus [6] = test: Anti-obesity activity in diet-induced Gubra-Amylin NASH C57BL/6 mouse model of MASH assessed as decrease in liver triglyceride level at 200 mg/kg, po for 4 weeks; type: functional, organism-based
Outline: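 GAN-diet male C57BL/6 mice dosed 200 mg/kg daily in food for 4 weeks. Liver harvested at end, frozen in liquid nitrogen, lipid extracted. Extract heated 10 min at 37 °C, then triglyceride measured by colorimetric assay and normalized to initial grams extracted.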

Mus musculus [7] = test: Anti-obesity activity in diet-induced Gubra-Amylin NASH C57BL/6 mouse model of MASH assessed as decrease in NAFLD activity score at 200 mg/kg, po for 4 weeks; type: functional, organism-based; outline: as §2
[8] = Toxicity in C57BL/6 mouse assessed as change in body temperature at 30 to 1000 mg/kg, po measured for 24 hrs; type: organism-based; conditions: in vivo, dose 30-1000 mg/kg
Outline: (§3)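 Male C57BL/6 mice, 9 weeks old, given vehicle or compound at 30, 100, 300 or 1000 mg/kg by single oral gavage. Monitored 24 h after dosing for core temperature by rectal probe, body weight and food intake. n = 3, mean ± SEM.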

Mus musculus [9] = test: Anti-obesity activity in diet-induced Gubra-Amylin NASH C57BL/6 mouse model of MASH assessed at 200 mg/kg, po for 4 weeks by EchoMRI analysis
Mus musculus [10] = test: Anti-obesity activity in diet-induced Gubra-Amylin NASH C57BL/6 mouse model of MASH assessed as decrease in plasma ALT level at 200 mg/kg, po for 4 weeks; type: functional, organism-based
Outline: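 GAN-diet male C57BL/6 mice given compound admixed in diet at 200 mg/kg daily for 4 weeks. Terminal EDTA plasma taken by cardiac puncture under isoflurane. ALT activity measured by kit assay, samples diluted 1:8 in ALT assay buffer.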

[11] = Toxicity in C57BL/6 mouse assessed as change in appetite at 30 to 1000 mg/kg, po measured for 24 hrs; type: organism-based; conditions: in vivo, dose 30-1000 mg/kg; outline: as §3
L6 [12] = test: Induction of oxygen consumption rate in rat L6 cells at 10 uM measured for 90 mins in presence of oligomycin by Seahorse assay; type: functional, cell-based
Outline: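 L6 myoblasts in unbuffered DMEM with pyruvate and glutamine (pH 7.4) on Seahorse XF. Mitochondrial stress test: oligomycin 1 µM or vehicle injected, then compound at 10 µM, then antimycin A 10 µM plus rotenone 1 µM at set times. n = 3 wells per condition, mean ± SEM.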

[13] = Toxicity in C57BL/6 mouse assessed as change in body weight at 30 to 1000 mg/kg, po measured for 24 hrs; type: organism-based; conditions: in vivo, dose 30-1000 mg/kg; outline: as §3
Mus musculus [14] = test: Effect on fibrosis stage of liver in diet-induced Gubra-Amylin NASH C57BL/6 mouse model of MASH at 200 mg/kg, po for 4 weeks; type: functional, organism-based
Mus musculus [15] = test: Anti-obesity activity in diet-induced Gubra-Amylin NASH C57BL/6 mouse model of MASH assessed as decrease in fat mass at 200 mg/kg, po for 4 weeks by EchoMRI analysis; type: functional, organism-based
Outline: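 Male C57BL/6 mice kept on GAN diet for 33 weeks, then fed GAN diet with or without compound admixed at 200 mg/kg daily for 4 weeks. Fat and lean mass measured weekly by EchoMRI.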

[16] = Toxicity in C57BL/6 mouse assessed as drug tolerance upto 1000 mg/kg, po measured for 24 hrs; type: organism-based; conditions: in vivo; outline: as §3
[17] = Induction of oxygen consumption rate in rat L6 cells assessed as increase in respiration at 10 uM measured for 90 mins in presence of BAM15 by Seahorse assay relative to control; type: functional; conditions: 1.5 h

SMILES | EC50 [1] | Activity (L6 [2]) | further results
CCCCc1ccc(Nc2cnc3nonc3c2O)cc1 |  |  | pEC50 [1]: 6.00
CC(C)(C)Oc1ccc(Nc2cnc3nonc3c2O)cc1 |  |  | pEC50 [1]: 5.22; Activity [3]: 20%
CC(=O)c1ccc(Nc2cnc3nonc3c2O)cc1 | Not_active | inactive | 
CC1(C)c2ccccc2-c2ccc(Nc3cnc4nonc4c3O)cc21 | Not_active | inactive | 
Oc1c(Nc2ccc(-c3ccc(Cl)cc3)cc2)cnc2nonc12 |  |  | Activity [3]: 57%
Oc1c(Nc2ccc(C(F)(F)F)nc2)cnc2nonc12 | Not_active | inactive | 
Oc1c(Nc2ccccc2-c2ccccc2)cnc2nonc12 | Not_active | inactive | 
Oc1c(Nc2ccc(-c3cccc(Cl)c3)cc2)cnc2nonc12 |  |  | Activity (Mus musculus [4]): Not active; No Significant Change In Liver Mass Was Observed But Showed Improvements In Fatty Liver Disease Phenotypes; Activity (Mus musculus [5]): inactive; Activity (Mus musculus [6]): Active; Activity (Mus musculus [7]): Active; The Occurence Is Due To Decreased Hepatic Steatosis; Activity [8]: Non-toxic; Activity (Mus musculus [9]): Active; Activity (Mus musculus [10]): Active; Activity [11]: Non-toxic; Activity (L6 [12]): Active; Action Of Drug Suggests Proton Transport Into Matrix Independent Of Atp Synthase; Activity Of Drug Requires Electron Transport Chain Activity; Activity [13]: Non-toxic; Activity (Mus musculus [14]): inactive; Activity (Mus musculus [15]): Active; Activity Of Drug Indicates Improved Body Composition; Activity [16]: Non-toxic; Activity [17]: 300%
Oc1c(Nc2cccc(-c3ccccc3)c2)cnc2nonc12 |  |  | pEC50 [1]: 5.22; Activity [3]: 20%
N#Cc1ccc(Nc2cnc3nonc3c2O)cc1 | Not_active | inactive | 
Oc1c(Nc2ccc(-c3ccc(F)cc3)cc2)cnc2nonc12 |  |  | Activity [3]: 60%
Oc1c(Nc2ccc(F)nc2)cnc2nonc12 | Not_active | inactive | 

Second part, led by results:

EC50 [1] | SMILES | Activity (L6 [2]) | further results
Not_active | Oc1c(Nc2ccc(-c3cccc(F)c3F)cc2)cnc2nonc12 | inactive | 
Not_active | Oc1c(Nc2ccc(-c3cc(F)ccc3F)cc2)cnc2nonc12 | inactive | 
Not_active | Oc1c(Nc2ccc(-c3ccc(C(F)(F)F)cc3)cc2)cnc2nonc12 | inactive | 
Not_active | Oc1c(-c2ccc(-c3ccc(F)cc3)cc2)cnc2nonc12 | inactive | 
Not_active | Oc1c(Nc2ccc(-c3ccccc3F)cc2)cnc2nonc12 | inactive | 
Not_active | Oc1c(Nc2ccc(-c3ccc(F)c(F)c3)cc2)cnc2nonc12 | inactive | 
Not_active | Oc1c(Nc2ccc(-c3cccc(Cl)c3Cl)cc2)cnc2nonc12 | inactive | 
